Active and inactive are the calls of the source. The rule behind the calls is not given here.
Organism: Rattus norvegicus
Assay: Reduction of testosterone-induced prostate weight increase in Sprague-Dawley rat by modified Hersherberger assay relative to control
Assay type: functional, Prostate gland
Design: concentration or dose not given beside the values
Conditions: not given
In short: (§1)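 Rats castrated at three weeks old, then dosed orally by gavage once daily for five days in 30% (w/v) hydroxypropyl-β-cyclodextrin, together with testosterone propionate 0.1 mg/day (about 1.3 mg/kg) s.c. in sesame oil. At necropsy, ventral prostate wet weight was measured. Values are body-weight-adjusted means of three or four animals.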

Row | Structure (SMILES) | Activity [%]
1 | CC(C)(O)c1cc2cc([N+](=O)[O-])c(C(F)(F)F)cc2[nH]1 | 32
2 | CC(O)(c1cc2cc([N+](=O)[O-])c(C(F)(F)F)cc2[nH]1)C(F)(F)F (stereo not given) | 78
3 | CC(C)(O)c1[nH]c2cc(C(F)(F)F)c([N+](=O)[O-])cc2c1Cl | 81
4 | CSCC(C)(O)c1cc2cc([N+](=O)[O-])c(C(F)(F)F)cc2[nH]1 (stereo not given) | 66
5 | CC(O)(CCl)c1cc2cc([N+](=O)[O-])c(C(F)(F)F)cc2[nH]1 (stereo not given) | 38
6 | CC(C)(O)c1[nH]c2cc(C(F)(F)F)c([N+](=O)[O-])cc2c1Br | 71
7 | CC(O)(c1cc2cc(C#N)c(C(F)(F)F)cc2[nH]1)C(F)(F)F (stereo in doubt; 6i) | 82
8 | CC(O)(c1cc2cc(C#N)c(C(F)(F)F)cc2[nH]1)C(F)(F)F (single isomer, unassigned; (+)) | 76
9 | CC(O)(CS(=O)(=O)c1ccc(F)cc1)C(=O)Nc1ccc(C#N)c(C(F)(F)F)c1 (stereo not given) [BICALUTAMIDE] | 75
10 | CC(O)(c1cc2cc(C#N)c(C(F)(F)F)cc2[nH]1)C(F)(F)F (single isomer, unassigned; (-)) | 80
11 | CC(C)(O)c1[nH]c2cc(C(F)(F)F)c([N+](=O)[O-])cc2c1I | 59
12 | Cc1c(C(C)(C)O)[nH]c2cc(C(F)(F)F)c([N+](=O)[O-])cc12 | 37
13 | Cc1c(C(C)(C)O)[nH]c2cc(C(F)(F)F)c(C#N)cc12 | 55
14 | CC(C)(O)c1[nH]c2cc(C(F)(F)F)c(C#N)cc2c1I | 81
15 | CCC(C)(O)c1cc2cc([N+](=O)[O-])c(C(F)(F)F)cc2[nH]1 (stereo not given) | 63
16 | CC(C)(O)c1[nH]c2cc(C(F)(F)F)c([N+](=O)[O-])cc2c1C#N | 56
17 | CC(O)(c1cc2cc(Cl)c(C(F)(F)F)cc2[nH]1)C(F)(F)F (stereo not given) | 30
18 | CC(O)(c1[nH]c2cc(C(F)(F)F)c(C#N)cc2c1I)C(F)(F)F (stereo not given) | 79
19 | Cn1c(C(C)(O)C(F)(F)F)cc2cc(C#N)c(C(F)(F)F)cc21 (stereo not given) | 90
20 | CC(O)(c1cc2cc(C#N)ccc2[nH]1)C(F)(F)F (stereo not given) | 55
21 | CC(O)(c1[nH]c2cc(C(F)(F)F)c(C#N)cc2c1Cl)C(F)(F)F (stereo not given) | 66
22 | CC(O)(CO)c1cc2cc([N+](=O)[O-])c(C(F)(F)F)cc2[nH]1 (stereo not given) | 58

Same assay, conditions: Prostate gland

Row | Structure (SMILES) | Activity
23 | CC(O)c1cc2cc([N+](=O)[O-])c(C(F)(F)F)cc2[nH]1 (stereo not given) | inactive
24 | C=Cc1c(C(C)(C)O)[nH]c2cc(C(F)(F)F)c([N+](=O)[O-])cc12 | inactive

Organism: Rattus norvegicus
Assay: Inhibition of testosterone-induced prostate weight increase in Sprague-Dawley rat by modified Hersherberger assay
Assay type: functional, Prostate gland
Conditions: not given
In short: as §1

Row | Structure (SMILES) | ID50 [mg/day]
25 | CC(C)(O)c1[nH]c2cc(C(F)(F)F)c(C#N)cc2c1Cl | >3
26 | CC(O)(c1cc2cc(C#N)c(C(F)(F)F)cc2[nH]1)C(F)(F)F (single isomer, unassigned; (+)) | 0.43
27 | CC(O)(CS(=O)(=O)c1ccc(F)cc1)C(=O)Nc1ccc(C#N)c(C(F)(F)F)c1 (stereo not given) [BICALUTAMIDE] | 0.29
28 | CC(O)(c1cc2cc(C#N)c(C(F)(F)F)cc2[nH]1)C(F)(F)F (single isomer, unassigned; (-)) | 0.13
29 | CC(C)(O)c1[nH]c2cc(C(F)(F)F)c(C#N)cc2c1I | 1.1
30 | CC(C)(O)c1[nH]c2cc(C(F)(F)F)c(C#N)cc2c1Br | 0.8

Reference: ChEMBL document CHEMBL1146271, “The discovery of a potent orally efficacious indole androgen receptor antagonist through in vivo screening” (2007)
